Measurements published in the RNAGym collection of RNA variant scans (doi:10.1126/science.aae0568).
This sample holds only a part of the variants without activity.

B1: tRNA (parent)
chain: GUUCCGUUGGCGUAAUGGUAACGCGUCUCCCUCCUAAGGAGAAGACUGCGGGUUCGAGUCCCGUACGGAACG

Variants of: B1
Experiment: yeast fitness relative to wild type (ratio to wild type); higher = fitter; tRNA-Arg(CCU), competitive growth, 37 C, YPD
In short: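 Genotype frequency changes were the basis for Darwinian fitness relative to wild type. The frequencies came from 100-nucleotide paired-end sequencing of gene amplicons from the start population and each end population of pooled yeast strains with tRNA-Arg(CCU) gene variants at the native locus. Competition ran in YPD at 37°C for 24 hours in six replicates, genotypes needed ≥ 100 starting reads, and estimates < 0.5 were set to 0.5.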

Point of comparison: GUUCCGUUGGCGUAAUGGUAACGCGUCUCCCUCCUAUGGAGAAGACUGCGGGUUCGAGUCCCGUCCGGAACG [A37U A65C], yeast fitness 0.739. Against it:
- GUUCCGUUGGCGUAAUGGUAACGCGUCUCCCUCCUAGGGAGAAGACUGCGGAUUGGAGUCCCGUACGGAACG [A37G G52A C55G] — lower, 0.516
- GUUCCGUUGGCGUAAUGGUAACGCGUCUCCCUCCUACGGAGAAGACUGCGGCUUCGAGUCCCGUAGGGAACG [A37C G52C C66G] — lower, ≤ 0.5
- GUUCCGUUGGCGUAAUGGUAACGCGUCUCCCUCCUAGGGAGAAGACUGCGGGUUCGAGUCCCGUACGGACCG [A37G A70C] — higher, 0.76
- GUUCCGUUGGCGUAAUGGUAACGCGUCUCCCUCCUAUGGAGAAAACUGCGGGUUCGAGUCCCGUUCGGAACG [A37U G44A A65U] — lower, ≤ 0.5
- GUUCCGUUGGCGUAAUGGUAACGCGUCUCCCUCCUACGGAGAAGAUUGCGGGUUCGAGUCCCGUACGGUACG [A37C C46U A69U] — lower, 0.7
- GUUCCGUUGGCGUAAUGGUAACGCGUCUCCCUCCUAGGGCGACGACUGCGGGUUCGAGUCCCGUACUGAACG [A37G A40C A43C G67U] — lower, ≤ 0.5
- GUUCCGUUGGCGUAAUGGUAACGCGUCUCCCUCCUAGGGAGAACCCUGCAGGUUGGAGUCCCGUAAGGAACG [A37G G44C A45C G50A C55G C66A] — lower, ≤ 0.5
- GUUCCGUUGGCGUAAUGGUAACGCGUCUCCCUCCUAUGGAGAAGACUGCGGGUUCGAGUCCCCUACGGCACG [A37U G63C A69C] — lower, ≤ 0.5
- GUUCCGUUGGCGUAAUGGUAACGCGUCUCCCUCCUAAAGAGAUGACUGCGGGUUCAAGUCCCGUACGGAACG [G38A A43U G56A] — lower, 0.596
- GUUCCGUUGGCGUAAUGGUAACGCGUCUCCCUCCUAAAGAGCAGACUGCGGGUCCGAGUCCCGUACGGCACG [G38A A42C U54C A69C] — lower, ≤ 0.5
- GUUCCGUUGGCGUAAUGGUAACGCGUCUCCCUCCUAUGGAGGAGUCUGCGGGUUCGAGUCCCGUACCGAACG [A37U A42G A45U G67C] — lower, ≤ 0.5
- GUUCCGUUGGCGUAAUGGUAACGCGUCUCCCUCCUAGGGAGAAGACUGCGCGUUCGAGUCCCGUACGGAACG [A37G G51C] — lower, 0.601
- GUUCCGUUGGCGUAAUGGUAACGCGUCUCCCUCCUAGGGAGAAGACUGCGGGUUCGAGUCCUGUACGGAACG [A37G C62U] — higher, 0.864
- GUUCCGUUGGCGUAAUGGUAACGCGUCUCCCUCCUAAAGGGAAGACUGUGGGUUCGAGUCCCGUAAGGAACG [G38A A40G C49U C66A] — lower, ≤ 0.5
- GUUCCGUUGGCGUAAUGGUAACGCGUCUCCCUCCUAGGGAGAACACUGCGGGUUCGUGUCCCGUACGCAACG [A37G G44C A57U G68C] — lower, 0.512
- GUUCCGUUGGCGUAAUGGUAACGCGUCUCCCUCCUAUGGAGAAGACUGCGGGUUCGAGUCCCGUACGGAUCG [A37U A70U] — lower, 0.655
- GUUCCGUUGGCGUAAUGGUAACGCGUCUCCCUCCUAUGGAGAAGACUGAGGGUUCGAGUCCCGUUCGGAACG [A37U C49A A65U] — lower, ≤ 0.5
- GUUCCGUUGGCGUAAUGGUAACGCGUCUCCCUCCUAUGGAGAAGACUGCGGGUUCGAGUCCCGUCGGGAACG [A37U A65C C66G] — lower, ≤ 0.5
- GUUCCGUUGGCGUAAUGGUAACGCGUCUCCCUCCUAGGGAGAAGAUUGCGGGUUCGAGGCCCGUACGGAACG [A37G C46U U59G] — lower, 0.508
- GUUCCGUUGGCGUAAUGGUAACGCGUCUCCCUCCUAUGGAGAAGACUGCGGGUUUGAGUCGCGUUCGGAACG [A37U C55U C61G A65U] — lower, ≤ 0.5
- GUUCCGUUGGCGUAAUGGUAACGCGUCUCCCUCCUAUGGAGAAGACUGCGGGUUCGAGUCGCGUACGGAACG [A37U C61G] — lower, 0.529
- GUUCCGUUGGCGUAAUGGUAACGCGUCUCCCUCCUACGGAGAAGAGUGCGGGUUCGAGUCCCGUACGGACCG [A37C C46G A70C] — lower, 0.632
- GUUCCGUUGGCGUAAUGGUAACGCGUCUCCCUCCUAGGGAGUAGACUGCGGGUUCGAGUCCCGUACGGAACG [A37G A42U] — higher, 0.787
- GUUCCGUUGGCGUAAUGGUAACGCGUCUCCCUCCUAUGGAGAAGACUGCGGGUUCGAGUCCCGAACGGAACG [A37U U64A] — lower, 0.642
- GUUCCGUUGGCGUAAUGGUAACGCGUCUCCCUCCUACGGAGAAGACUGCGGGCUCGAGUCCCGAACGGAACG [A37C U53C U64A] — lower, 0.679
- GUUCCGUUGGCGUAAUGGUAACGCGUCUCCCUCCUACGGAGAAGACUGCGGGUUCGAGUCCCGUACGGAGCG [A37C A70G] — higher, 0.769
- GUUCCGUUGGCGUAAUGGUAACGCGUCUCCCUCCUAAAGAGACGACUGCGGGUUCGAGUCCCGUCCGGAACG [G38A A43C A65C] — lower, ≤ 0.5
- GUUCCGUUGGCGUAAUGGUAACGCGUCUCCCUCCUAUGGAGAAGACUGCGGGUUCGAGUCCCGUAAGGAACG [A37U C66A] — lower, 0.528
- GUUCCGUUGGCGUAAUGGUAACGCGUCUCCCUCCUAGGGAGUAGACUGCGGGUUCGAGUCCCGUCCGGCACG [A37G A42U A65C A69C] — lower, ≤ 0.5
- GUUCCGUUGGCGUAAUGGUAACGCGUCUCCCUCCUACGGAGAAGACUGCGGGUUCGAGUGCCGUACAGAACG [A37C C60G G67A] — lower, ≤ 0.5
- GUUCCGUUGGCGUAAUGGUAACGCGUCUCCCUCCUACGGAGAAGACUGCGGGUUGGAGUCCCAUACGGAACG [A37C C55G G63A] — lower, ≤ 0.5
- GUUCCGUUGGCGUAAUGGUAACGCGUCUCCCUCCUAGGGAGAAGACUGCGGGUUCGACUCCCGUACGGAACG [A37G G58C] — lower, 0.719
- GUUCCGUUGGCGUAAUGGUAACGCGUCUCCCUCCUAGGGAGAAGACUGCGGGUUCGAAUCCCGUACGGAACG [A37G G58A] — higher, 0.976
- GUUCCGUUGGCGUAAUGGUAACGCGUCUCCCUCCUACGGAGAAGACUGCGGGUUCCAGUCCCGUACGGAACG [A37C G56C] — lower, 0.6
- GUUCCGUUGGCGUAAUGGUAACGCGUCUCCCUCCUACGGAGAAGACUGCGGGUUCGAGUCCCCUAUGGAACG [A37C G63C C66U] — lower, ≤ 0.5
- GUUCCGUUGGCGUAAUGGUAACGCGUCUCCCUCCUAGGGAGAAGACUGCGGGUUCGACUCCCGUACGGCACG [A37G G58C A69C] — lower, 0.623
- GUUCCGUUGGCGUAAUGGUAACGCGUCUCCCUCCUAAAGUGAAGACUGCCGGUUCGAGUGCCGUACGGAGCG [G38A A40U G50C C60G A70G] — lower, 0.526
